# According to ChEMBL document CHEMBL2380254, “Optimization of tocotrienols as antiproliferative and antimigratory leads” (Eur J Med Chem, 2013):
# Experiments:
# Assay type in all cases: functional
# UACC-257 [1] = test: Growth inhibition of human UACC257 cells assessed as cell growth at 10 uM after 48 hrs by sulforhodamine B assay; conditions: UACC-257, 48 h, read-out: Activity
# Outline: (§1)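 Single-dose NCI-60 test at 10 µM. Cells were grown in RPMI 1640 with 5% FBS and 2 mM L-glutamine, preincubated 24 h, with T0 plates TCA-fixed. Exposure was 48 h at 37 °C, 5% CO2. Cells were fixed with cold TCA (final 10%, 4 °C, 60 min), stained with SRB and read at 515 nm. Percent growth was taken relative to T0 and untreated control; negative values denote cell kill.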
# RXF 393 = test: Growth inhibition of human RXF393 cells after 48 hrs by sulforhodamine B assay; conditions: RXF 393, 48 h
# Outline: (§2)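 NCI-60 panel cells grown in RPMI 1640 with 5% FBS and 2 mM L-glutamine, seeded at 5000–40,000 cells/well and preincubated 24 h. Five 10-fold dilutions (0.001–100 µM) from DMSO stocks were added for 48 h at 37 °C. Adherent cells were fixed with cold TCA (10% final) for 60 min at 4 °C, stained with 0.4% SRB, and read at 515 nm. GI50 was set where 100×(T−T0)/(C−T0)=50.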
# SW-620 = test: Growth inhibition of human SW620 cells assessed as cell growth at 10 uM after 48 hrs by sulforhodamine B assay; conditions: SW-620, 48 h, read-out: Activity; outline: as §1
# NCI-H226 [2] = test: Growth inhibition of human NCI-H226 cells after 48 hrs by sulforhodamine B assay; conditions: NCI-H226, 48 h; outline: as §2
# KM12 = test: Growth inhibition of human KM12 cells after 48 hrs by sulforhodamine B assay; conditions: KM12, 48 h
# Outline: (§3)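 NCI-60 screen: cells in RPMI 1640 with 5% FBS and 2 mM glutamine, 5000–40,000 cells/well, preincubated 24 h. Five concentrations (10-fold dilutions; 100 to 0.001 µM) applied for 48 h at 37 °C. TCA fixation, SRB stain, absorbance at 515 nm. Time-zero plates included; GI50 where 100×(T−T0)/(C−T0)=50.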
# PC-3 = test: Growth inhibition of human PC3 cells after 48 hrs by sulforhodamine B assay; conditions: PC-3, 48 h; outline: as §2
# BT-549 = test: Growth inhibition of human BT549 cells after 48 hrs by sulforhodamine B assay; conditions: BT-549, 48 h; outline: as §3
# DU-145 = test: Growth inhibition of human DU145 cells after 48 hrs by sulforhodamine B assay; conditions: DU-145, 48 h; outline: as §3
# SNB-19 = test: Growth inhibition of human SNB19 cells assessed as cell growth at 10 uM after 48 hrs by sulforhodamine B assay; conditions: SNB-19, 48 h, read-out: Activity; outline: as §1
# SR = test: Growth inhibition of human SR cells assessed as cell growth at 10 uM after 48 hrs by sulforhodamine B assay; conditions: read-out: Activity
# Outline: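 Suspension line in RPMI 1640 with 5% FBS, single 10 µM dose for 48 h. Settled cells were fixed with TCA (final 16%), then SRB-stained and read at 515 nm. Percent growth was taken versus T0 and control; negative values denote cytotoxicity.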
# A549 [3] = test: Growth inhibition of human A549/ATCC cells assessed as cell growth at 10 uM after 48 hrs by sulforhodamine B assay; conditions: A549, 48 h, read-out: Activity
# Outline: (§4)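 NCI-60 single-dose screen at 10 µM: cells in RPMI 1640 with 5% FBS, preincubated 24 h, then exposed 48 h at 37 °C. TCA fixation (16% final for suspension cells), SRB staining, absorbance 515 nm. Percent growth relative to time-zero and untreated control plates; negative values indicate cell kill.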
# SK-MEL-2 = test: Growth inhibition of human SK-MEL-2 cells after 48 hrs by sulforhodamine B assay; conditions: SK-MEL-2, 48 h; outline: as §2
# A549 [4] = test: Growth inhibition of human A549/ATCC cells after 48 hrs by sulforhodamine B assay; conditions: A549, 48 h; outline: as §3
# UACC-257 [5] = test: Growth inhibition of human UACC257 cells after 48 hrs by sulforhodamine B assay; conditions: UACC-257, 48 h
# Outline: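 NCI-60 five-dose screen. Cells were grown in RPMI 1640 with 5% FBS and 2 mM L-glutamine, plated at 5000–40,000 cells/well and incubated 24 h before dosing, with T0 plates TCA-fixed. DMSO stocks were diluted to doses of […] and exposed 48 h at 37 °C, 5% CO2. Cells were fixed with cold TCA (final 10%, 60 min, 4 °C), stained with 0.4% SRB in 1% acetic acid for 10 min, solubilized in 10 mM trizma base and read at 515 nm. GI50 is where 100×(T−T0)/(C−T0)=50.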
# CCRF-CEM = test: Growth inhibition of human CCRF-CEM cells after 48 hrs by sulforhodamine B assay; outline: as §3
# [6] = Growth inhibition of human HCC2998 cells assessed as cell growth at 10 uM after 48 hrs by sulforhodamine B assay; conditions: HCC 2998, 48 h, read-out: Activity; outline: as §4
# NCI-H226 [7] = test: Growth inhibition of human NCI-H226 cells assessed as cell growth at 10 uM after 48 hrs by sulforhodamine B assay; conditions: NCI-H226, 48 h, read-out: Activity
# Outline: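 Single-dose NCI-60 screen: adherent cells in RPMI 1640 with 5% FBS were exposed to 10 µM for 48 h at 37 °C after a 24 h preincubation. They were fixed in situ with cold TCA (10% final), stained with 0.4% SRB in 1% acetic acid, solubilized in 10 mM Tris base, and read at 515 nm. Percent growth was taken relative to time-zero and control plates.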
# HOP-62 = test: Growth inhibition of human HOP62 cells after 48 hrs by sulforhodamine B assay; conditions: HOP-62, 48 h; outline: as §3
# HCT-116 = test: Growth inhibition of human HCT116 cells after 48 hrs by sulforhodamine B assay; conditions: HCT-116, 48 h; outline: as §3
# HCT-15 = test: Growth inhibition of human HCT15 cells assessed as cell growth at 10 uM after 48 hrs by sulforhodamine B assay; conditions: HCT-15, 48 h, read-out: Activity; outline: as §4
# RPMI-8226 = test: Growth inhibition of human RPMI8226 cells assessed as cell growth at 10 uM after 48 hrs by sulforhodamine B assay; conditions: RPMI-8226, 48 h, read-out: Activity
# Outline: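 Single 10 µM dose applied to suspension cells in RPMI 1640 with 5% FBS and 2 mM L-glutamine for 48 h at 37 °C. Settled cells were fixed with 80% TCA (16% final), stained with SRB, and read at 515 nm. Percent growth was calculated against time-zero and untreated control optical densities.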
# HT-29 = test: Growth inhibition of human HT-29 cells after 48 hrs by sulforhodamine B assay; conditions: HT-29, 48 h; outline: as §3
# SK-OV-3 = test: Growth inhibition of human SKOV3 cells assessed as cell growth at 10 uM after 48 hrs by sulforhodamine B assay; conditions: SK-OV-3, 48 h, read-out: Activity; outline: as §1
# LOX IMVI = test: Growth inhibition of human LOXIMVI cells after 48 hrs by sulforhodamine B assay; outline: as §3
Structure (SMILES),growth at 10 µM (UACC-257 [1]) [%],GI50 (RXF 393) [µM],growth at 10 µM (SW-620) [%],GI50 (NCI-H226 [2]) [µM],GI50 (KM12) [µM],GI50 (PC-3) [µM],GI50 (BT-549) [µM],GI50 (DU-145) [µM],growth at 10 µM (SNB-19) [%],growth at 10 µM (SR) [%],growth at 10 µM (A549 [3]) [%],GI50 (SK-MEL-2) [µM],GI50 (A549 [4]) [µM],GI50 (UACC-257 [5]) [µM],GI50 (CCRF-CEM) [µM],growth at 10 µM [6] [%],growth at 10 µM (NCI-H226 [7]) [%],GI50 (HOP-62) [µM],GI50 (HCT-116) [µM],growth at 10 µM (HCT-15) [%],also measured
COc1ccc(CCN2COc3cc(C)c4c(c3C2)CC[C@@](C)(CC/C=C(\C)CC/C=C(\C)CCC=C(C)C)O4)cc1OC,71.8,1.36,-98.1,2,2.07,1.87,1.97,1.94,80.5,4.1,58.4,2.63,1.9,5.58,3.32,-87.2,112,1.76,1.76,57.4,growth at 10 µM (RPMI-8226): -32.6%; GI50 (HT-29): 1.85 µM; growth at 10 µM (SK-OV-3): 92.8%; GI50 (LOX IMVI): 1.77 µM
CC(C)=CCC/C(C)=C/CC/C(C)=C/CC[C@]1(C)CCc2c3c(cc(C)c2O1)OCN(CCCO)C3,64.2,1.2,-92.1,2.31,2.1,1.63,2,1.9,4.52,-32.1,-35.9,2.27,1.89,1.79,2.59,-82.9,98.7,1.78,1.79,0.85,growth at 10 µM (RPMI-8226): 2.29%; GI50 (HT-29): 1.78 µM; growth at 10 µM (SK-OV-3): 88.3%; GI50 (LOX IMVI): 1.69 µM
CC(C)=CCC/C(C)=C/CC/C(C)=C/CC[C@]1(C)CCc2c3c(cc(C)c2O1)OCN(CCCCCCCCO)C3,99,0.551,-46,5.17,0.784,1.51,5.69,1.08,-74.6,-53.3,-85.3,5.59,0.616,0.656,0.865,-90.9,50.2,2.7,0.597,-10.9,growth at 10 µM (RPMI-8226): -23.2%; GI50 (HT-29): 0.703 µM; growth at 10 µM (SK-OV-3): -56.9%; GI50 (LOX IMVI): 0.622 µM
CC(C)=CCC/C(C)=C/CC/C(C)=C/CC[C@]1(C)CCc2c3c(c(C)c(C)c2O1)OCN(CCCCCCO)C3,104,2.3,-29.4,2.81,2.84,2.52,4.18,2.96,18.1,-34.8,38.9,3.27,3.09,3.45,2.73,-63.7,97.3,2.7,2.87,38.4,growth at 10 µM (RPMI-8226): 82.4%; GI50 (HT-29): 3.04 µM; growth at 10 µM (SK-OV-3): 13.4%; GI50 (LOX IMVI): 2.83 µM
CC(C)=CCC/C(C)=C/CC/C(C)=C/CC[C@]1(C)CCc2c3c(c(C)c(C)c2O1)OCN(CCCCCCCCO)C3,119,2.45,10.1,2.79,2.93,2.37,3.39,2.98,73.6,-37.8,20.2,3.01,2.5,2.96,3.34,-87,91.6,2.81,2.95,75.3,growth at 10 µM (RPMI-8226): 71.2%; GI50 (HT-29): 3.26 µM; growth at 10 µM (SK-OV-3): 52.9%; GI50 (LOX IMVI): 3.29 µM
CC(C)=CCC/C(C)=C/CC/C(C)=C/CC[C@]1(C)CCc2c3c(cc(C)c2O1)OCN(C1CCN(Cc2ccccc2)CC1)C3,93,1.22,100,2.21,0.699,0.581,1.89,1.89,68.2,-35,49.6,2.3,1.57,2.24,0.308,-36.1,101,1.82,0.576,86.4,growth at 10 µM (RPMI-8226): 14.6%; GI50 (HT-29): 1.84 µM; growth at 10 µM (SK-OV-3): 109%; GI50 (LOX IMVI): 0.337 µM
CC(C)=CCC/C(C)=C/CC/C(C)=C/CC[C@]1(C)CCc2c3c(cc(C)c2O1)OCN(CCCCCCO)C3,90.5,0.546,-66.3,5.27,0.609,1.24,6.15,1,-6.48,-38,-34.7,5.66,0.607,0.62,0.866,-89.1,92.5,0.877,0.659,5.75,growth at 10 µM (RPMI-8226): 35.4%; GI50 (HT-29): 0.72 µM; growth at 10 µM (SK-OV-3): -37.2%; GI50 (LOX IMVI): 0.636 µM
CC(C)=CCC/C(C)=C/CC/C(C)=C/CC[C@]1(C)CCc2c3c(cc(C)c2O1)OCN(CCCCO)C3,98.1,4.68,-79.7,15.3,11.9,16.2,20.2,16.7,-28.3,-40.9,-37.7,18.9,15.5,11.4,14.5,-88.7,99.3,16.2,16,-53.9,growth at 10 µM (RPMI-8226): 79.2%; GI50 (HT-29): 8.33 µM; growth at 10 µM (SK-OV-3): 26.4%; GI50 (LOX IMVI): 11.3 µM
